By CC50 is commonly meant the concentration that lowers cell viability or growth by half. Lower therefore signals greater toxicity to the cells.

From PMC7114156 (Antiviral Research, 2009) come the findings set out here.

One series concerns U937. The series is described as follows: Growth of U937, MTS. It is filed as cell-based, human. The essentials:
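Cells were plated in 96-well plates in medium holding serial dilutions of test compound, 1 nM to 10 μM, with DMSO ≤1% (v/v) final. Growth was read by MTS after 72 h at 37 °C: 2 h with reagent plus phenazine methosulfate, then A490. K and Imax came from a fit to a modified Hill equation. Vero cells are African Green monkey.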

A further series concerns adenovirus type 5. The series is described as follows: Adenovirus assay: adenovirus-5 replication in HFF cells, viral DNA by qPCR. The class given is cell-based. Particulars: Ad5 in HFF cells, MOI 3, 72 h. A general note: In qPCR the cycle at which signal appears reflects the starting amount.
In another series the test system is HSV-1. The experiment in a line: HSV-1 infection in Vero cells. The class given is cell-based.
Series [1] in a line: Growth of activated PBMC, MTS. Particulars: human, activated PBMCs. The class given is cell-based. Summed up:
(§1)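 Primary cells were plated in 96-well plates with serial dilutions of test compound, 3 nM to 100 μM, for 72 h at 37 °C. Read-out was CTG for resting B and CD4 T cells and MTS for PBMC, WI38 and HUVEC. Purity was 90–95% for B cells and 97% for CD4 cells. Activated PBMCs were stimulated with phytohemagglutinin plus IL2.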

For another series, the system named is EBV. The experiment in a line: Viral yield in IM9 cells by quantitative PCR. The class given is cell-based. The conditions noted are these: data not shown.
Series [2] is described as follows: Growth of HUVEC endothelial cells, MTS. The conditions noted are these: human. It is filed as cell-based. Summed up:
as §1

The next series relates to Caski. The series is described as follows: Growth of Caski. It is filed as cell-based, human. The conditions noted are these: 72 h. The essentials: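 Cell lines carrying integrated viral genomes were plated in 96-well plates in medium with test compound. Growth was read by ATP luminescence (CellTiter-Glo) for HEK293 and WI38 VA13, and by MTS reduction (A490 after 2 h at 37 °C) for Namalwa, W12 20861, SiHa, Caski and HeLa. K and Imax came from a fit to a modified Hill equation.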

The subject of the next series is IM9 cells. The experiment in a line: Apoptosis assay. The class given is cell-based, human. Particulars: IM9, 20 h exposure. Summed up: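 Apoptosis read as cytoplasmic histone-associated DNA fragments with a Cell Death Detection ELISA kit. Exposure was 20 h for IM9 and MT4 and 40 h for W12 and U937. A405 was read kinetically at 30 °C, and the rate per hour came from linear regression of the linear portion. A Fas-activating antibody was the positive control.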

Series [3] is described as follows: Growth of WI38 fibroblasts, MTS. It is filed as cell-based. The conditions noted are these: human. Summed up: as §1
The test system of a further series is HPV-16. The experiment in a line: HPV DNA by qPCR in HKC/HPV16 cells. It is filed as cell-based.

`O=C(N[C@@H]1CCCc2c1[nH]c1ccc(Cl)cc21)c1ccccn1` [GSK983, N-[(1R)-6-Chloro-2,3,4,9-tetrahydro-1H-carbazol-1-yl]-2-pyridinecarboxamide]: the EC50 in the series with U937 (Homo sapiens, U-937, 72 h, read-out: K, growth, MTS) came to 0.026 ± 0.004 µM; in the series on Caski (Homo sapiens, Ca-Ski, read-out: K, Growth, MTS) it was 0.032 ± 0.006 µM; in the series with HPV-16 (Human papillomavirus 16, read-out: K, HPV DNA, qPCR) it was 0.0022 ± 0.0002 µM. In addition, in the series with U937 (U937, 3 days, rate of MTS reduction), the “Outcome of growth inhibition over time” value is given as “cytostasis”. The “Imax, Growth, MTS” value in the series with U937 (U937, monocyte, 72 h) is given as 55 ± 2%; in the series on Caski (Caski, HPV16 integrated), 33 ± 1.5%. Besides, the “Imax, viral DNA by qPCR” value with adenovirus type 5 was found to be 100%. Moreover, the “Susceptibility of HSV-1” value with HSV-1 (at concentrations below 1 μM) is reported as “not susceptible”. For the same compound, the “Inhibition of HSV-1 infection in Vero cells” value in the series on HSV-1 (concentration range 1 nM to 100 μM) was 50% inhibition in the micromolar range. Also, the CC50 at 72 h in series [1] is 224 µM; in series [2], > 10 µM; in [3] it was 90 µM. The “Viral yield in IM9 cells by quantitative PCR” value in the series on EBV was “decrease in parallel with inhibition of cell growth”. The Apoptosis entry in the series on IM9 cells is listed as “induced apoptosis”. Besides, in the series with HPV-16 (HKC/HPV16, HPV type 16), the “Imax, HPV DNA, qPCR” value stood at 89 ± 2%. Besides, the Selectivity index in the series with HPV-16 (HPV DNA qPCR in HKC/HPV16 vs HKC) is 18,000 ± 5,600.
